Consider 16 compounds from ChEMBL document CHEMBL1145002, “Isoform-selective substrates of nitric oxide synthase” (J Med Chem, 2003).

Assay [1] concerns the target Nitric oxide synthase 1 (Rattus norvegicus) (UniProt P29476). As to the kind of experiment: Evaluation as substrate of Neuronal nitric oxide synthase by hemoglobin assay using NOHA as control. In outline:
(§1)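 Oxyhemoglobin-to-methemoglobin conversion was read at 401 nm (ε 38 mM⁻¹ cm⁻¹) at 37 °C to give initial NO rates. Conditions were 0.5–1 unit enzyme in 50 mM HEPES pH 7.4 with 15 μM oxyhemoglobin, SOD, catalase, 200 μM NADPH, 4 μM FAD/FMN, 5 μM BH₄, 2–5 mM DTT and 0.5 mM substrate, plus 1 mM CaCl₂ and 10 μg/mL CaM. Rates are reported relative to NOHA (100%), mean ± SD of ≥3 experiments.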

Assay [2] addresses T1, Nitric oxide synthase, inducible (Mus musculus) (UniProt P29477).
T1 sequence (whole entry): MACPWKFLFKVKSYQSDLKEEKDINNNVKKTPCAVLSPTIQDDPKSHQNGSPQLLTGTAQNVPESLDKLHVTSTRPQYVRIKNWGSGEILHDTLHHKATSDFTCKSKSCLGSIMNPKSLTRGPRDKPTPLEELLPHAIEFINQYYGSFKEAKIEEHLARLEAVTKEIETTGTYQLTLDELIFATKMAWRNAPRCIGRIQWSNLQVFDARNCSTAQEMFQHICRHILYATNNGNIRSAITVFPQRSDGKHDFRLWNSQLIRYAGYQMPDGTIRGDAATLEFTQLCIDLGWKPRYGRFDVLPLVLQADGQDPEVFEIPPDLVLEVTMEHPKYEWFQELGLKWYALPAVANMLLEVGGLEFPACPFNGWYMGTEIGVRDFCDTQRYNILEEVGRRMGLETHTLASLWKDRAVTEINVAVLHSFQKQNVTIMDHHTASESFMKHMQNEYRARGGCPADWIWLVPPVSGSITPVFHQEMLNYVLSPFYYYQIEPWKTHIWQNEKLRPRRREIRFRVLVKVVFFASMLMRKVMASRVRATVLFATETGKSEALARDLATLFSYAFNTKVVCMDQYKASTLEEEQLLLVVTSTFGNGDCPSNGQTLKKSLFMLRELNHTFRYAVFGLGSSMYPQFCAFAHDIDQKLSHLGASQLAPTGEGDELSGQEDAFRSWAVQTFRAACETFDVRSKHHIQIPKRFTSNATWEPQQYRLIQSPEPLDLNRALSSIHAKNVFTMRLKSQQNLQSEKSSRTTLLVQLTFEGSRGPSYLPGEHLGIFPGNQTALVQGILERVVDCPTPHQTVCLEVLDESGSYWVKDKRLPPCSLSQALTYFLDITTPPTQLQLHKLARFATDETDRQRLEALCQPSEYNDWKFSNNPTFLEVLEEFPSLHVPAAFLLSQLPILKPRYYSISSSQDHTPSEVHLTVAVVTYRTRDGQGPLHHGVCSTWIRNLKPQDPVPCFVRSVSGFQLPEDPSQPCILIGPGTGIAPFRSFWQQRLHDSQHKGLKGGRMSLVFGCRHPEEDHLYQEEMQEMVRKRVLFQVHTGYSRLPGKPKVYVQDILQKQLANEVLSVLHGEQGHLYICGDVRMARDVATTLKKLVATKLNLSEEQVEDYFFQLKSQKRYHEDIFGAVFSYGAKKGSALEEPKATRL
As to the kind of experiment: Evaluation as substrate of Inducible nitric oxide synthase by hemoglobin assay using NOHA as control. It is filed as functional. In short, it runs like this:
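Initial NO-synthesis rate at 37 °C by spectrophotometric oxyhemoglobin assay. The cuvette held 0.5–1 unit enzyme in 50 mM HEPES pH 7.4 with 15 μM oxyhemoglobin, SOD, catalase, 200 μM NADPH, 4 μM FAD/FMN, 5 μM BH₄, 2–5 mM DTT, 0.5 mM substrate and 1 mM magnesium acetate. Methemoglobin formation was followed at 401 nm (ε 38 mM⁻¹ cm⁻¹). Rates are given as % of NOHA, mean ± SD, n≥3.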

Assay [3] concerns the target T2, Nitric oxide synthase 3 (Homo sapiens) (UniProt P29474).
T2 sequence (whole entry): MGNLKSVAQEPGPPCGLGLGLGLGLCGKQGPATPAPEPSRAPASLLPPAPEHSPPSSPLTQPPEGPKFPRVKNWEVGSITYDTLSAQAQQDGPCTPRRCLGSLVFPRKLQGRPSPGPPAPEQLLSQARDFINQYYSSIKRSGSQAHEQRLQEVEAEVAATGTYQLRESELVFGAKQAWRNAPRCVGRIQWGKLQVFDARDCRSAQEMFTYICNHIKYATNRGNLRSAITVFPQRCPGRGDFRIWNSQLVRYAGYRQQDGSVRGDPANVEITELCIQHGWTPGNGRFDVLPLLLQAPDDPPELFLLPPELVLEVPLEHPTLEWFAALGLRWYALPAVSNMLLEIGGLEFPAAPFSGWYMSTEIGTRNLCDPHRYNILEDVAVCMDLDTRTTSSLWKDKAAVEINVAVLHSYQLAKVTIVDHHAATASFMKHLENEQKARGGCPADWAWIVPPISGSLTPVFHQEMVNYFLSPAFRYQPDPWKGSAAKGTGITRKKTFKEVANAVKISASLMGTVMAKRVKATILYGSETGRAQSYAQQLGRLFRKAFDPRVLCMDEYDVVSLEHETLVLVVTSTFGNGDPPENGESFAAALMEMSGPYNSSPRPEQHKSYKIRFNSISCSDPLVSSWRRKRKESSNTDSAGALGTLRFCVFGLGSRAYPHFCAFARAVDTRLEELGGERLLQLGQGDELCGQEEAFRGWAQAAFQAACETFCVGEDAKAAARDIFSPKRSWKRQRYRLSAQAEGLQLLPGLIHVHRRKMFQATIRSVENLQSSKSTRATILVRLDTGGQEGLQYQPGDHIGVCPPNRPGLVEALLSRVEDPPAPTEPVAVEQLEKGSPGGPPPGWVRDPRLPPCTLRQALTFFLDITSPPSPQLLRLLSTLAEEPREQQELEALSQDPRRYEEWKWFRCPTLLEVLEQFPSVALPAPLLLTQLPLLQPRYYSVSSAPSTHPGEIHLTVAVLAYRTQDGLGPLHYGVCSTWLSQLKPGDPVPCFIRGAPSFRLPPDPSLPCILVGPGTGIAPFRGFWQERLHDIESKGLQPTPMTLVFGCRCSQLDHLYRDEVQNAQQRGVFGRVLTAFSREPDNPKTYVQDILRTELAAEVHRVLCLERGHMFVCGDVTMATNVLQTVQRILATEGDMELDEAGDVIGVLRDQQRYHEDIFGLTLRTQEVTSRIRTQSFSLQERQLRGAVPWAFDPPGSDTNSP
As to the kind of experiment: Evaluation as substrate of endothelial nitric oxide synthase by hemoglobin assay using NOHA as control. In outline:
as §1

Structures are written as SMILES.

Sequence of Nitric oxide synthase 1 (Rattus norvegicus) (P29476 whole entry): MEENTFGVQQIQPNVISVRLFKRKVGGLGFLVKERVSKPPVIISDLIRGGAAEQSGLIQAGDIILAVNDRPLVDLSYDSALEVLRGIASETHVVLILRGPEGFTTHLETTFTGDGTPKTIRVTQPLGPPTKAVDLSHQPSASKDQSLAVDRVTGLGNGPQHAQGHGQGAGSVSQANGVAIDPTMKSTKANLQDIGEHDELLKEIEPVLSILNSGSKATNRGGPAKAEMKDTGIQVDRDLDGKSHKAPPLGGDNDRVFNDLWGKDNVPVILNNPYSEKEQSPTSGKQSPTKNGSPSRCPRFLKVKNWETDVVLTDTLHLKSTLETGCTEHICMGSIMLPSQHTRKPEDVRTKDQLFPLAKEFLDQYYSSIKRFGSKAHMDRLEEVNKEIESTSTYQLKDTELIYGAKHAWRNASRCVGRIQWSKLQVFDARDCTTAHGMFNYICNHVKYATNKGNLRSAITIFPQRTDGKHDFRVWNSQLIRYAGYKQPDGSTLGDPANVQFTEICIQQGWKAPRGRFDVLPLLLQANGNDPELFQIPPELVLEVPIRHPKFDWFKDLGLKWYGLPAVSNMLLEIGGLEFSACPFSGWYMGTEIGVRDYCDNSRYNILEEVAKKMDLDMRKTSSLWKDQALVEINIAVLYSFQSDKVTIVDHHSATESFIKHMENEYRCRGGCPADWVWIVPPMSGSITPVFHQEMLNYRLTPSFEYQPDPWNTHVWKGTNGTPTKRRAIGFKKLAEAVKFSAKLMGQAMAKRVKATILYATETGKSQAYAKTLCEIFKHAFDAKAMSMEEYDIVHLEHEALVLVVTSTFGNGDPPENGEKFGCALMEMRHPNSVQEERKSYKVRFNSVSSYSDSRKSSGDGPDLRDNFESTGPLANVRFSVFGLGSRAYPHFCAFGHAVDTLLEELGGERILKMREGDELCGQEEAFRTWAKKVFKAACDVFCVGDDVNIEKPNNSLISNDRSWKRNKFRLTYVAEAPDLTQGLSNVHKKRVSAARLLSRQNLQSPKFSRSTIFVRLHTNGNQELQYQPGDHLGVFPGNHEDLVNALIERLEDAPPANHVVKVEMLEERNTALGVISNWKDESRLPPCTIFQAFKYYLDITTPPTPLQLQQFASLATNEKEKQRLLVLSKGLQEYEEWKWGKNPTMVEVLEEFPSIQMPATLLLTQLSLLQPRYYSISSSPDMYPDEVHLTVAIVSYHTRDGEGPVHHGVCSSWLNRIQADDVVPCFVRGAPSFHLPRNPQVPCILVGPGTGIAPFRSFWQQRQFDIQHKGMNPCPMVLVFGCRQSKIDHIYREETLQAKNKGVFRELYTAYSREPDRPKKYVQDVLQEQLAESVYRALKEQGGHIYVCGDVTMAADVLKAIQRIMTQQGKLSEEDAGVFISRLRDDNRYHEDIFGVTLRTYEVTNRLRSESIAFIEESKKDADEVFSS

For the compound `N=C(N)NCC1CC1`, the NO formation in assay [1], in assay [2] and in assay [3] was under 0.5% each time.
For the compound `N/C(=N/CC1CC1)NO`, the NO formation in assay [1], in assay [2] and in assay [3] was under 0.5% throughout.
Take `CC(C)NC(=N)NO`: the NO formation stood at 70% in assay [1], 15% in assay [2] and 38% in assay [3].
The matching figures for `N/C(=N/C1CC1)NO`: 70%, under 0.5% and 26%.
For the compound `N/C(=N\O)N1CCOCC1`, the NO formation in assay [1], in assay [2] and in assay [3] was under 0.5% in each case.
Take `C/C=C/C/N=C(/N)NO`: the figures for the NO formation in assay [1], in assay [2] and in assay [3] were 5%, under 0.5% and under 0.5%, respectively.
`N=C(N)NCCC[C@H](N)C(=O)O`: the NO formation came to 72% in assay [1], 50% in assay [2] and 38% in assay [3].
The like results for `C#CCC/N=C(/N)NO` were, in that order, 37%, 28% and under 0.5%.
The matching figures for `CCCC/N=C(/N)NOCc1ccccc1`: under 0.5%, under 0.5% and under 0.5%.
The like results for `CCCCN/C(N)=N/O` were, in that order, 64%, 42% and 20%.
On to `CCCCN(C)C(=N)NO`, for which the NO formation in assay [1], in assay [2] and in assay [3] was under 0.5% in each case.
On to `CC1CC1CN=C(N)N` (stereo not drawn), for which the NO formation in assay [1], in assay [2] and in assay [3] was under 0.5% throughout.
For `CCCC/N=C(/N)NOC`, the NO formation in assay [1], in assay [2] and in assay [3] was under 0.5% throughout.
Consider `N/C(=N\O)N1CCCC1`, for which the NO formation in assay [1], in assay [2] and in assay [3] was under 0.5% throughout.
Turning to `C/C=C/CN=C(N)N`, the NO formation in assay [1], in assay [2] and in assay [3] was under 0.5% in each case.
With `CCCCN=C(N)N`, the NO formation in assay [1] was under 0.5%; in assay [2] it was 6%; in assay [3] it was under 0.5%.
